One assay has as its system EKVX. In words: Cytotoxicity against human EKVX assessed as growth inhibition at 10 uM by NCI protocol relative to control. The assay is classed as functional. The settings on record: read-out: GI. The method in brief: (§1)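 Run by NCI as a single-dose screen at 10 μM across the sixty-cell-line panel, which covers nine human tumour tissue types. The read-out is percent growth inhibition of treated cells relative to untreated cells.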

For another assay, the system named is MDA-MB-435. In words: Cytotoxicity against human MDA-MB-435 assessed as growth inhibition at 10 uM by NCI protocol relative to control. The assay is classed as functional, cell-based. The method in brief:
as §1

The next assay concerns A498. The assay can be described thus: Cytotoxicity against human A498 assessed as growth inhibition at 10 uM by NCI protocol relative to control. The assay is classed as functional. The settings on record: read-out: GI. The method in brief: as §1
For another assay, the system named is Hs-578T. In words: Cytotoxicity against human HS 578T assessed as growth inhibition at 10 uM by NCI protocol relative to control. The settings on record: read-out: GI. It is filed as functional. Put shortly: as §1
Assay [1] deals with T47D. In words: Cytotoxicity against human T-47D assessed as growth inhibition at 10 uM by NCI protocol relative to control. It is filed as functional. The settings on record: read-out: GI. The method in brief: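 Run by the NCI under its standard protocol: one dose of 10 μM against a sixty-line panel from nine human tumour tissues. Result given as percent growth inhibition of treated cells relative to untreated cells.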

The subject of assay [2] is T47D. In words: Cytotoxicity against human T47D cells assessed as reduction in cell viability after 3 hrs by MTT assay. A general note: Tetrazolium assays rely on reduction of a dye to a coloured formazan, in cell work by metabolically active cells.

Molecules are shown by their SMILES. Active and inactive are the calls of the source. No cut-off for these calls is given here.

As for `O=c1cc(N2CCNCC2)c2cc(F)ccc2[nH]1`, the inhibition of growth at 10 µM with EKVX is 56.2%; in the assay on A498 it was 26%; in the assay on Hs-578T it was 19.6%; in the assay with T47D [1] it was 10.5%. Also, the “growth inhibition (GI)” value with MDA-MB-435 was “inactive”. The 50% inhibitory concentration (IC50) (commonly the concentration needed to halve the response being measured) in the assay with T47D [2] was 37.7 µM.
